The target of assay [1] is Free fatty acid receptor 1 (Homo sapiens, UniProt O14842). As to the kind of experiment: Agonist activity at human FFA1 receptor expressed in CHO cells assessed as increase in intracellular calcium levels measured for 90 secs by Fluo 4-AM dye based FLIPR assay. The format is functional, cell-based. A digest of the protocol:
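CHO cells stably expressing human FFA1 were seeded at 15 K cells/well and grown 12 h at 37 °C, 5% CO2, then washed with HBSS. Ca2+ flux after compound addition was read on FLIPR for 90 s. Activity = [(A−B)/(C−B)]×100, with B = vehicle and C = 10 µM γ-linolenic acid.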

Assay [2] relates to Platelet. As to the kind of experiment: Antiplatelet activity in rabbit platelet rich plasma assessed as inhibition of ADP-induced platelet aggregation at 0.1 mM preincubated for 5 mins followed by ADP addition measured up to 5 mins. It counts as functional. Particulars: Oryctolagus cuniculus. A digest of the protocol:
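Rabbit blood was spun at 500 rpm for 10 min to give PRP, and then at 3000 rpm for 10 min to give PPP. PRP was preincubated in duplicate with compound (0.1 mM), vehicle or ticlopidine for 5 min at 37 °C. Aggregation was induced with ADP (10 µM), and light transmission at maximal aggregation was recorded within 5 min. Inhibition % = (A−B)/A×100 versus vehicle. Three independent experiments, mean ± SD.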

Assay [3] deals with Platelet. In words: Antiplatelet activity in rabbit platelet rich plasma assessed as inhibition of ADP-induced platelet aggregation at 0.1 mM preincubated for 5 mins followed by ADP addition measured up to 5 mins in presence of NO scavenger carboxy-PTIO. It counts as functional. Particulars: Oryctolagus cuniculus. A digest of the protocol: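 Run as the rabbit PRP turbidimetric assay: compound at 0.1 mM, 5 min preincubation at 37 °C, ADP 10 µM, maximal light transmission recorded within 5 min. Carboxy-PTIO (20 µM) was also incubated with the drug-platelet suspension. Inhibition % is relative to vehicle. Mean ± SD of three independent experiments.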

The next assay deals with Mus musculus. As to the kind of experiment: Antidiabetic activity in ICR mouse assessed as reduction in plasma glucose AUC (0 to 90 mins) at 20 mg/kg, po dosed 30 mins prior to glucose challenge by OGTT relative to control. It counts as functional. Details: scale not given: the % may be the effect or the level left. A digest of the protocol: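 Male ICR mice, fasted 12 h, randomized into groups (n = 6). Compound was given orally at 20 mg/kg in 0.5% methylcellulose 30 min before an oral glucose load (3 g/kg). Blood glucose was read by test strips at −30, 0, 15, 30, 60 and 90 min. AUC0–90min was calculated; mean ± SD.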

pEC50: −log10 of the molar value.

Sequence of Free fatty acid receptor 1 (O14842 whole entry): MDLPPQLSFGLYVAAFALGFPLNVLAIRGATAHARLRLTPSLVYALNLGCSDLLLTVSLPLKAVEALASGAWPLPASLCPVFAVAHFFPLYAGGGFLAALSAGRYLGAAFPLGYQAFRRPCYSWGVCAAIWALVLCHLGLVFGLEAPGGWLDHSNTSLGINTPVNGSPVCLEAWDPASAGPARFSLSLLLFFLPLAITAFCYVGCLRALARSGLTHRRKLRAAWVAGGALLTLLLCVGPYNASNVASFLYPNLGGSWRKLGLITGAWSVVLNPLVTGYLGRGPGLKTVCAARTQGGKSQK

The pEC50 is the negative decadic logarithm of the EC50, by convention in mol/L. A word on the inhibition: it is the change of the read-out against control, counted positive when it falls. As to `Cc1cc(OCCCCO[N+](=O)[O-])cc(C)c1-c1cccc(COc2ccc(OCC(=O)O)c(F)c2)c1`, in assay [1], the negative-log EC50 (pEC50) is 7.03. The inhibition at 100 µM turned out to be 11.1% in the assay with Platelet [2] and 1.15% with Platelet [3].
On to `Cc1cc(OCCCS(C)(=O)=O)cc(C)c1-c1cccc(COc2ccc3c(c2)OC[C@H]3CC(=O)O)c1`, for which the Activity in the assay with Mus musculus was 32.3%.
For `Cc1cc(OCCO[N+](=O)[O-])cc(C)c1-c1cccc(COc2ccc(OCC(=O)O)c(F)c2)c1`, the pEC50 in assay [1] was 7.12. In addition, the inhibition at 100 µM is 8.28% with Platelet [2] and 1.34% with Platelet [3].
For `Cc1cc(OCCCO[N+](=O)[O-])cc(C)c1-c1cccc(COc2ccc(OCC(=O)O)c(F)c2)c1`, the pEC50 in assay [1] is 7.21. Besides, the figures for the inhibition at 100 µM in the assay on Platelet [2] and with Platelet [3] were 10.8% and 1.05%, respectively. Also, the Activity with Mus musculus is on record as 41.6%.
Regarding `COc1cc(C)c(-c2cccc(COc3ccc(OCC(=O)O)c(F)c3)c2)c(C)c1`, in assay [1], the pEC50 was 7.27.

(Values after ChEMBL document CHEMBL4229508, “Nitric oxide donor-based FFA1 agonists: Design, synthesis and biological evaluation as potential anti-diabetic and anti-thrombotic agents” (Bioorg Med Chem, 2018).)
